# High-throughput results deposited in PubChem BioAssay by several laboratories.
# HNF4A DNA FP – change in binding of human HNF4 alpha to DNA | P41235 | HNF4a-FITC DNA binding, fluorescence polarization, 1 h | activity change, % at 10 µM | 360,000 tested, 0.3% active; in the data active means activity change above about 30%, passing the limit was not always enough
# CSN inh – inhibitors of human CSN-mediated cullin deneddylation; Q92905; Purified CSN, SCF-Nedd8-OG deneddylation, fluorescence polarization; inhibition, % at 12.5 µM; 360,000 tested, 0.38% active;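 active means pattern-corrected inhibition above about 35%, with an unprinted fluorescence ratio check between 0.5 and 1.5, limit read from the data, passing the limit was not always enough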
#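 assay system = purified human Csn5 enzyme expressed in HEK293T cells | amount = 0.24 nM enzyme | buffer or medium = Tris/NaCl/DTT buffer, pH 7.5 | reagent = 10 nM SCFSkp2-Nedd8OG | compound = one concentration, 12.5 µM, 0.25% DMSO | times = 90 min reaction at room temperature | signal = FP | read-out basis = % inhibition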
# aDG glyco up – increases alpha dystroglycan glycosylation. Pro5-aDG cells, alpha-DG glycosylation AlphaScreen (IIH6); 0% Pro5, 100% B10-LARGE cell signal. activation, % at 10 µM. 360,000 tested, 0.22% active. AID 624168;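 active means activation of at least 8% versus controls, or a plate z-score of at least 8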;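 further: Pro5 are CHO cells carrying HIG-tagged alpha-DG that lacks glycosylation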
# XiGFP reactiv – activators of X-chromosome reactivation in mouse fibroblasts; AID 743238; activation, % at 7.58 µM; XiGFP mouse fibroblasts, % GFP-positive cells imaging, 3 d; cells co-treated with 5-aza-dC sensitizer; scaled so ellipticine positive control = 100%; 360,000 tested, 0.055% active;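 active means mean normalized replicate activation at least 10% and every replicate at or above 10%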
#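 assay system = SV40-immortalized XiGFP fibroblast cells, line 68-5-11 | buffer or medium = DMEM plus 5-aza-dC sensitizer | doses = single-point pinned compound dosing | times = 3-day compound exposure, then 15 min fixation at room temperature | benchmarks = positive control ellipticine, 6 µM final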
# Rpn11 inh – Rpn11 (human) deubiquitinase inhibition. inhibition, % at 20 µM. human 26S proteasome, Ub4-pepOG fluorescence polarization; 20S core pre-blocked with epoxomicin. 360,000 tested, 0.59% active. O00487;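 active means inhibition at 20 µM, scaled to each plate's controls, above about 33%, limit read from the data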
# Target sequence (O00487 whole entry, looked up): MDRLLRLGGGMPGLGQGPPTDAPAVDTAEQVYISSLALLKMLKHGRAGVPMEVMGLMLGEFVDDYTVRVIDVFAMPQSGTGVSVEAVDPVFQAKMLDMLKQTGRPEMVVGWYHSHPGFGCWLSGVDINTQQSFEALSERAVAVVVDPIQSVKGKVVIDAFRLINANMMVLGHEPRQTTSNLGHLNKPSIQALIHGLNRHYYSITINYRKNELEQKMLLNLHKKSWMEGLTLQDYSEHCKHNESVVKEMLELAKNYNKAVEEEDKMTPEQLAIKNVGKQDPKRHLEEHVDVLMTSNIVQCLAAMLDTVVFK
# TPT1 inhibitor – C. albicans TPT1 enzyme inhibition. recombinant caTPT1, FP RNA substrate dephosphorylation. inhibition, % at 5 µM. 300,000 tested, 0.81% active. AID 1962;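 active means inhibition above the mean of all tested compounds plus 3 SD, set per screening campaign, cut at about 24% in these data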
# caTPT1 confirm – confirmation of Candida albicans TPT1 inhibitors; shares compounds with TPT1 inhibitor; recombinant caTPT1, fluorescence polarization, RNase T1 coupled; inhibition, % at 5 µM; 2,400 tested, 74% active; AID 2149;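 active means inhibition above the primary screen limit, the mean inhibition of all tested compounds plus 3 SD, cut at about 25% in these data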
# RNase T1 inh – RNase T1 inhibition in TPT1 counter-screen; RNase T1 cleavage, fluorescence polarization, 1536-well; 2,400 tested, 83% active; inhibition, % at 5 µM; shares compounds with TPT1 inhibitor;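 active means inhibition above the solvent-only control well mean plus 3 SD, limit set per screening run, cut at about 23% in these data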;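 further: inhibitors block cleavage so intact labeled substrate keeps polarization high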
# Target sequence (P00651 whole entry, looked up): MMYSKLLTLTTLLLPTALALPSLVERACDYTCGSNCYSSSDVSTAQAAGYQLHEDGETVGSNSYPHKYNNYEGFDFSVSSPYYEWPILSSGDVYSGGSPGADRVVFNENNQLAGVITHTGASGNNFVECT
# Hits are given with their value; – = inactive; · = no result given. The list is not random: actives were taken first. Their share in the collection is about 1.3%.
SMILES,HNF4A DNA FP,CSN inh,aDG glyco up,XiGFP reactiv,Rpn11 inh,TPT1 inhibitor,caTPT1 confirm,RNase T1 inh
Cc1ccc(C(=O)NNC(=O)c2ccc(S(=O)(=O)N3CCCCC3)cc2)cc1,–,–,–,–,–,·,·,·
CC1C/C(=C/c2ccco2)C(=O)/C(=C/c2ccco2)C1 (stereo unspecified),·,·,·,·,·,61.3,62.3,70.7
C=CCN1/C(=C2/SC(=S)N(C)C2=O)Sc2ccccc21,·,·,·,·,·,35,59,73
Cc1[nH]nc2c1C(c1ccsc1C)C(C#N)=C(N)O2 (stereo unspecified),–,–,–,·,–,–,·,·
COc1ccc(NC(=O)CSc2ccc3c4c(cccc24)C(=O)c2ccccc2-3)cc1,–,–,–,·,–,26,28,41
OCCCNc1ncnc2sc3c(c12)CCN(Cc1ccccc1)C3,–,–,–,–,–,24,49,64
CO[C@H]1CN(C)C(=O)c2ccc(NC(C)=O)cc2OC[C@@H](C)N(Cc2ccncc2)C[C@@H]1C,·,·,·,–,·,·,·,·
CCOC(=O)c1c(N)n(C2CC(C)(C)NC(C)(C)C2)c2nc3ccccc3nc12,–,–,–,·,–,–,·,·
O=C(O)/C=C/c1cn(-c2ccccc2)nc1-c1ccc(-c2ccc([N+](=O)[O-])cc2)o1,–,–,–,–,·,69,84,91
Cc1cccc(S(=O)(=O)N2C[C@H](O)COC[C@H]3O[C@H](CC(=O)NCc4ccc5c(c4)OCO5)CC[C@@H]32)c1,·,·,·,–,·,·,·,·
CCSc1ccc([C@@H]2[C@H]3C(=O)N(CC)C(=O)[C@H]3[C@]3(C(=O)OC)CCCCN23)cc1,–,–,–,–,–,24,39,49
Cc1cc2nc(/C(C#N)=C\c3ccc(-c4ccccc4C(=O)O)o3)[nH]c2cc1C,–,–,–,–,·,138,145,136
COc1ccc(C(=O)Nc2nnc(CC(=O)N/N=C/c3ccc(O)cc3O)s2)cc1,–,–,–,–,–,53,81,83
COc1cccc(N=C2NC(=O)/C(=C/c3cc([N+](=O)[O-])ccc3O)S2)c1,76,–,–,–,·,51,64,70
Cc1ccc2[nH]cc(/C=C/c3cc[n+](C)cc3)c2c1,–,–,–,–,·,·,·,·
C[C@@H]1CCCCO[C@@H](CN(C)S(=O)(=O)c2ccc(F)cc2)[C@@H](C)CN([C@@H](C)CO)C(=O)c2cc(NC(=O)Cc3ccccc3)ccc2O1,·,·,·,–,·,·,·,·
Cc1c(/C=N\NC(=O)C2COc3ccccc3O2)c2ccccc2n1C (stereo unspecified),–,–,–,–,–,51,–,–
COc1ccc(NC(=O)CSc2nc3nc(C)cc(C)c3c(=O)[nH]2)cc1,–,–,–,–,–,25,–,–
O=C(O)c1ccccc1-c1ccc(/C=c2\sc3nc4cc(Br)cnc4n3c2=O)o1,–,186,–,·,·,84,131,122
O=S(=O)(c1ccccc1)N1CC2(C1)[C@H](c1ccccc1)[C@H](CO)N2CCC(F)(F)F,·,·,·,–,·,·,·,·
CCOC(=O)C1=C(O)/C(=C\c2ccc(O)c(OCC)c2)N=C1C,–,–,–,–,–,–,·,·
C[C@H](CO)N1C[C@H](C)[C@@H](CN(C)CC2CCCCC2)Oc2c(NC(=O)Cc3cn(C)c4ccccc34)cccc2C1=O,·,·,·,–,·,·,·,·
COc1ccc(/C=N/Nc2ccc([N+](=O)[O-])cc2S(=O)(=O)N2CCN(C)CC2)cc1,–,–,–,–,·,71.0,104.9,118.3
CCCCCCN1C=CC(=C/C=C(\C#N)C(=O)OCC)C=C1,–,–,–,·,·,176,193,173
CCOC(=O)C1=CN(Cc2cccc(F)c2)S(=O)(=O)N(C)C1c1cccc(OC)c1 (stereo unspecified),–,–,–,–,–,·,·,·
SMILES,HNF4A DNA FP,CSN inh,aDG glyco up,XiGFP reactiv,Rpn11 inh,TPT1 inhibitor,caTPT1 confirm,RNase T1 inh
COc1ccc(C[C@@H]2CCc3cnnn3COC[C@H](C(C)C)NC2=O)cc1,·,·,·,–,·,·,·,·
O=C(COc1ccc(/C=N/NC(=O)c2ccncc2)cc1)Nc1ccc([N+](=O)[O-])cc1,–,–,–,–,–,–,·,·
CC(=O)N(C)C[C@@H]1Oc2c(NS(C)(=O)=O)cccc2C(=O)N(C)C[C@@H]1C,·,·,·,–,·,·,·,·
CC(=O)OCC1=C(C(=O)O)N2C(=O)[C@@H](NC(=O)Cc3ccccc3)[C@H]2SC1,–,–,–,·,–,·,·,·
N#C/C(=C/c1ccc(N2CCCCC2)o1)c1cccc(F)c1,–,–,–,·,·,134.3,177.7,165.6
O=C1/C(=C/c2ccc([N+](=O)[O-])cc2)Oc2cc(O)ccc21,–,–,–,–,–,·,·,·
COc1ccc(N=Cc2cc3c(cc2O)OC(N)=C(C#N)C3c2ccccc2)cc1 (stereo unspecified),66,–,–,–,·,55,78,88
C[C@@H]1CN([C@H](C)CO)C(=O)c2cccc(NS(=O)(=O)c3cn(C)cn3)c2O[C@@H]1CN(C)C(=O)NC1CCCCC1,·,·,·,–,·,·,·,·
CN(C)CCCn1c(N)c(C#N)c2nc3ccccc3nc21,–,–,–,–,·,26.2,30.5,43.4
COc1ccc(CN(C)C[C@H]2OCCCC[C@H](C)Oc3ccc(NC(=O)Nc4cccc5ccccc45)cc3C(=O)N([C@H](C)CO)C[C@H]2C)cc1,·,·,·,–,·,·,·,·
O=C(N/N=C/c1cc(Br)cc(Br)c1O)c1ccncc1,·,·,·,–,·,89,77,83
Cc1cc(OC(C)C(=O)N2CCN(c3ccccc3)CC2)c2c(C)c(C)c(=O)oc2c1 (stereo unspecified),–,–,–,–,–,29,–,–
Nc1c(C(=O)c2ccccc2)sc2nsc(SCCN3CCOCC3)c12,–,–,–,–,·,58,63,72
Cc1cc(C2C(C#N)=C(N)SC(N)=C2C#N)c(C)s1,–,–,–,·,·,101,46,59
O=C1c2ccccc2S(=O)(=O)c2cc(N3CCC4(CC3)OCCO4)ccc21,·,·,·,–,·,30,45,56
Cc1ccc(Cn2cc(/C=N/Nc3ccc([N+](=O)[O-])cn3)c3ccccc32)cc1,54,–,–,–,–,51,34,44
Oc1ccc(/C=N/Nc2nc(-c3cccnc3)nc3ccccc23)c(O)c1,36,–,–,–,·,46,59,69
C[C@@H]1CN([C@H](C)CO)C(=O)c2cc(NC(=O)C3CCCCC3)ccc2O[C@H]1CN(C)Cc1ccc(C(=O)O)cc1,·,·,·,–,·,·,·,·
CCCC(=O)Nc1ccc2c(c1)OC[C@@H](C)N(CC1CCCC1)C[C@H](C)[C@H](OC)CN(C)C2=O,·,·,·,–,·,·,·,·
O=C(NCc1ccccc1)C1CC(=O)N(c2ccc(OCC(=O)N3CCOCC3)cc2)C1 (stereo unspecified),–,–,–,–,–,–,·,·
